# Only some compounds are listed: those with a hit (about 1.4% of all), similar ones and a draw of the others.
# PLC-beta3 inh: blocks human PLC-beta3 enzyme activity | Q01970 | inhibition, % at 12.2 µM | AID 720704 | Purified PLC-beta3, fluorogenic substrate, fluorescence | 370,000 tested, 0.18% active;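 further: 0% = median of compound wells on plate and 100% = full blocker control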
# DDE Tn7 FP inh: inhibitors of Tn7 peptide binding to human fibrin DD(E). FP displacement of FITC-Tn7 peptide from fibrin DD(E); 0% = median of compound wells per plate. inhibition, % at 8.3 µM. 370,000 tested, 0.13% active. AID 720508;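 active means inhibition above the mean of compounds falling within the control limits plus 3 SD of them, cut at about 14% in these data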;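 further: 0% = plate median of compound wells and 100% = 10 µM Aha-Tn7 peptide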
#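 Test system – human fibrin DD(E) · Times – 10 min preincubation, 3 h with tracer, room temperature · Detection – fluorescence polarization of the labelled Tn7 tracer · Measure – percent inhibition normalized to high-control wells · Benchmarks – high control wells with 10 µM unlabelled Aha-Tn7 peptide (full inhibition) · Repeats – singlicate testing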
# PLC-gamma1 inh: inhibitors of human phospholipase C gamma1. P19174. purified PLC-gamma1, fluorogenic substrate, fluorescence. inhibition, % at 12.2 µM. 370,000 tested, 0.84% active; in the data active means inhibition above about 9.5%
# DDE Tn6 FP inh: disrupts Tn6 cyclic peptide binding to fibrin D-Dimer-E complex; P02675; AID 720509; inhibition, % at 8.3 µM; 370,000 tested, 0.21% active; Fibrin DD(E) TRITC-Tn6 fluorescence polarization displacement;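 active means inhibition above a per-campaign cutoff: mean of compounds within control limits plus 3 SD, cut at about 15% in these data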;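 further: 0% = median of all compound wells on the plate and 100% = blocking peptide control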
# FID counter: fluorescent intercalator displacement, NS3 helicase counter-screen. DNA fluorescent intercalator displacement, fluorescence. inhibition, % at 7.9 µM. 290,000 tested, 0.17% active; in the data active means inhibition above about 37%;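 further: 0% = vehicle and 100% = reference compound; higher means more ethidium bromide displaced from hairpin DNA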
# PLCgamma1 ctr: inhibits human PLC-gamma1 in PLC-beta3 counter-screen | inhibition, % at 12.3 µM | AID 743258 | shares compounds with PLC-gamma1 inh | purified PLC-gamma1, fluorogenic substrate, fluorescence | 3,300 tested, 3.1% active; in the data active means inhibition above about 9.5%
# PLCb3 confirm: human PLC-beta3 inhibition, confirmation | shares compounds with PLC-gamma1 inh | purified PLC-beta3, fluorogenic substrate fluorescence | inhibition, % at 12.3 µM | 3,300 tested, 1% active | AID 743261
# Active calls of the source: *; . = no result shown. Unless noted, no stated cut-off is given here; in the data, active means inhibition above about 11%; inactive means the rest.
SMILES,PLC-beta3 inh,DDE Tn7 FP inh,PLC-gamma1 inh,DDE Tn6 FP inh,FID counter,PLCgamma1 ctr,PLCb3 confirm
Cc1cc(Cl)c(OCCCN2CCCCC2)c(Br)c1,6,-6,10*,5,3,-5,0
CC(=O)c1cccc(NC(=O)CSC(=O)c2ccccc2)c1,7,1,6,-6,-7,.,.
O=C(Cn1cnc2c(cnn2-c2ccc(Cl)cc2)c1=O)NC1CCCCC1,-2,6,0,-6,0,.,.
COc1ccc(OC)c(NC(=O)c2cccnc2)c1,-4,7,-2,0,-3,.,.
COc1ccc(CCNC(=O)COc2cccc3c2OC(C)(C)C3)cc1OC,2,-4,-2,-3,.,.,.
CCOc1ccc(Nc2nc(-c3sc(N)nc3C)cs2)cc1,-16,5,-5,-3,-4,.,.
CCCNS(=O)(=O)c1ccc(OCC(=O)OC)cc1,0,-5,2,-1,-9,.,.
Cc1cc(Oc2ccc([N+](=O)[O-])cc2)nc(N2CCOCC2)n1,7,3,12*,1,-4,-1,-7
COC(=O)c1cc(S(=O)(=O)N2CCOCC2)c(Cl)cc1N1CCOCC1,1,0,-3,5,-2,.,.
CC(C)(C)c1cc(C(=O)NNC(=O)Nc2ccccc2)n(Cc2ccccc2)n1,11,4,12*,8,-16,17*,18*
O=[N+]([O-])c1ccc(NC(=S)NCc2ccncc2)cc1,2,7,3,-2,4,.,.
O=C(CSc1ccccc1)N1CCc2ccccc21,0,9,-2,7,-10,.,.
O=C(CSc1nccn1Cc1ccco1)Nc1ccc(F)cc1,-5,-5,1,3,-5,.,.
C=CCOc1ccc(Br)cc1/C=N/O,1,-2,1,-1,-1,.,.
C=CCOc1ccc(/C=C2\SC(=Nc3cccnc3)NC2=O)cc1,0,-3,-1,3,-12,.,.
CC(=O)c1sc(NC(=O)c2cccs2)nc1C,-11,5,-16,0,3,.,.
CNc1ccc([N+](=O)[O-])cc1,4,-1,3,3,.,.,.
O=C(CN1C(=O)/C(=C/c2ccco2)SC1=S)Nc1ccc(C(=O)O)c(O)c1,-13,-3,58*,-12,26,40*,-13
O=C(C1CCCN(Cc2ccc(Br)cc2)C1)N1CCCCC1 (configuration not stated),3,-4,13*,0,3,-5,-2
CNC(=S)N(Cc1ccc(OC)cc1)C1CC(=O)N(c2ccc(Cl)cc2)C1=O (configuration not stated),3,-3,9.6*,-17,-4,8,8
COC(=O)[C@]12C[C@H](CC(=O)NCc3ccccc3)C(=O)N(Cc3ccc4c(c3)OCO4)C1=C[C@H](C(C)C)O[C@@H]2C1CC1,3,-5,3,-7,.,.,.
O=C(O)c1cc(C(=O)O)cc(-c2ccc(/C=c3/sc4nc5ccccc5n4c3=O)o2)c1,.,.,.,.,-2,.,.
COc1ccc(S(=O)(=O)NCCCN2CCCC2=O)cc1OC,-2,-2,10.0*,-1,-5,-1,2
COc1ccc(C2NC(=O)NC(C)=C2C(=O)OCC2CCCCC2)cc1OC (configuration not stated),-1,-4,11*,-1,-40,-4,-1
NC(=O)c1ccc(NC(=O)COC(=O)CCC2CCCCC2)cc1,-6,-15,14*,-3,.,-5,-3
SMILES,PLC-beta3 inh,DDE Tn7 FP inh,PLC-gamma1 inh,DDE Tn6 FP inh,FID counter,PLCgamma1 ctr,PLCb3 confirm
COc1cc(C(=O)NCc2ccc(C)cc2)ccc1OC(F)F,-3,0,9.7*,-3,-2,1,-6
Cc1ccc(C(=O)NNC(=O)C2CCN(C(=O)OC(C)(C)C)CC2)cc1,-6,-4,-1,0,-12,.,.
Cc1csc(NC(=O)CSc2ccccc2F)n1,0,-4,4,11,-2,.,.
O=C(Nc1ccc(N2CCN(C(=O)c3cccs3)CC2)c(Cl)c1)c1ccco1,3,3,14*,-5,-25,-4,-7
CCCOc1ccc(C2=CC(=O)C[C@H](c3ccc(OC)cc3)C2)cc1,2,-1,-1,1,.,.,.
CCc1nc2ccc(C(=O)Nc3ccc(C(=O)N(C)C)cc3)cn2c1N(C)CCCc1ccccc1,-5,-2,-5,-6,.,.,.
COc1ccc(-n2nc(C(=O)Nc3ccc4c(c3)OCO4)c3c4ccccc4n(C)c3c2=O)cc1,6,-5,12*,-4,1,-51,-9
Cc1ccccc1N1CCN(CCCN2C(=O)CC(=C(c3ccccc3)c3ccccc3)C2=O)CC1,-4,-3,8,0,1,.,.
CC(C)(C)c1cc(-c2ccccc2)n[nH]1,-2,7,11*,4,-2,-1,-1
CC(=O)N(Cc1cccnc1)c1cccc(-c2nc3ccccc3s2)c1,-3,-5,9.8*,0,-24,-5,-6
CC1(C(=O)NCc2cccc(C(F)(F)F)c2)CCN1Cc1ccc(-c2ccccc2)o1 (configuration not stated),-1,-1,9.6*,6,.,-1,-2
COc1ccc(S(=O)(=O)NCC(c2ccco2)N2CCc3ccccc32)cc1 (configuration not stated),3,-6,11*,-5,.,-3,0
Cc1[nH]n(-c2ccccc2)c(=O)c1C(c1ccc(C(=O)O)cc1)c1c(C)[nH]n(-c2ccccc2)c1=O,8,-2,26*,4,-10,-11,-5
O=C(Nc1ccc(F)c(Cl)c1)c1cc(C2CCCN(S(=O)(=O)c3cccc4cccnc34)C2)on1 (configuration not stated),11*,-3,1,-3,.,-9,-5
O=C(CN1CCN(Cc2ccc(Cl)cc2)C1=O)NCCCN1CCN(c2ccc(F)cc2)CC1,3,2,0,1,11,.,.
CCOc1ccccc1NC(=O)Nc1ccncc1,7,-1,9.8*,1,8,-5,0
O=C(O)c1ccc2c(c1)C(=O)N(c1ccccc1-c1ccccc1)C2=O,-7,-2,1,5,-25,.,.
O=C(O)c1ccc(N2CCCCCC2)c(N2C(=O)c3ccccc3C2=O)c1,6,-6,14*,1,-32,-6,-5
O=C1/C(=C\c2ccco2)SC(=S)N1c1ccc(O)cc1,-2,2,1,-10,3,.,.
NC1=C(Br)C(=O)c2ncccc2C1=O,6,3,9.5*,-7,.,6,5
COc1ccccc1C(=O)NC(=O)COc1ccc([N+](=O)[O-])cc1,-2,-4,9.8*,-2,.,-4,-1
CCCc1cc(=O)[nH]c(SCC(=O)Nc2ccc(C)c(S(=O)(=O)N3CCCCC3)c2)n1,-4,-5,0,7,.,.,.
OC(COc1ccc(-c2ccccc2)cc1)CN1CCOCC1 (configuration not stated),.,.,.,.,3,.,.
COc1ccc(NC2=NC(=S)N(c3ccccc3C)C23CCCCC3)cc1,2,-1,5,12,-26,.,.
O=C1c2cccnc2C(=O)N1c1cccc([N+](=O)[O-])c1,0,-2,16*,1,-3,-2,-3

# Assay outcomes from PubChem.
